From ChEMBL document CHEMBL4513216, “Probing the Open Global Health Chemical Diversity Library for Multistage-Active Starting Points for Next-Generation Antimalarials” (ACS Infect Dis, 2020)

Assay: Toxicity liver stage against HepG2, at 10uM
Assay type: cell-based
Parameters: test concentration 10 uM, cell line HepG2-A16-CD81EGFP
Conditions: human, HepG2-A16-CD81EGFP cells; read-out: INHIBITION
Method in brief: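 Uninfected HepG2-A16-CD81EGFP cells, 3 × 10^3 per well, 1536-well, plated on prespotted compound at 10 μM final, parasite-free screening media added to match infected plates; puromycin 10 μM positive, DMSO 0.5% negative; run in parallel with 48 h PbLuc assay at 37 °C, 5% CO2; viability by CellTiter-Glo luminescence, normalized to controls.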
With `CCN(CC)c1nc2ccsc2c(=O)n1CCC(=O)NCc1ccco1` the cytotoxicity at 10 µM was 9.87%.
Work on `CC1(C)CNC(=O)CN(C(=O)COc2ccccc2)C1` yielded a cytotoxicity at 10 µM of 1.4%.
`COC1CCN(C(=O)Nc2ccccc2)CC(=O)N(C)c2ccccc21` (stereo unspecified) gave a cytotoxicity at 10 µM of 2.94%.
In the case of `CC(C)CCN1C(=O)C2(NC(=O)c3ccccc3O2)c2ccccc21` (stereo unspecified), the cytotoxicity at 10 µM was 4.02%.
`O=C(c1nc(Cc2c[nH]c3ccccc23)no1)N1CCCCC1` showed a cytotoxicity at 10 µM of 6.04%.
In the case of `Cc1cc(C)nc(NCCC(=O)Nc2ccc(Cn3cncn3)cc2)n1`, the cytotoxicity at 10 µM was -2.82%.
`CCS(=O)(=O)N1CCc2nc(N3CCOCC3)nc(N(C)C)c2CC1` gave a cytotoxicity at 10 µM of 21.3%.
Compound `CN1C(=O)CC2(CCN(S(=O)(=O)C3CC3)CC2)c2ccccc21` has a cytotoxicity at 10 µM of 2.04%.
In the case of `CCCS(=O)(=O)NCC1OCCc2cn(CC3CCOCC3)nc21` (stereo unspecified), the cytotoxicity at 10 µM was -5.6%.
Compound `CCC(C)NC(=O)Cn1c(Nc2cc(C)cc(C)c2)nc(C)cc1=O` (stereo unspecified) has a cytotoxicity at 10 µM of 9.91%.
Compound `COCCNC(=O)c1cc2c(nc1O)CC(c1cccs1)CC2=O` (stereo unspecified) has a cytotoxicity at 10 µM of 11.9%.
For `O=C1CC(c2cccc(Cl)c2)c2snc(C(=O)O)c2N1` (stereo unspecified), the cytotoxicity at 10 µM was 2.91%.
`Cc1ccc2nc(C)cc(NCCNS(=O)(=O)c3cn(C)nc3C)c2c1` showed a cytotoxicity at 10 µM of 8.06%.
With `O=C(CCC1CCCC1)N1CCC(c2cc3ncccc3c(O)n2)CC1` the cytotoxicity at 10 µM was -4.82%.
In the case of `Cc1nc(C2CCCN2C(=O)c2ccc(F)cc2)ncc1C(N)=O` (stereo unspecified), the cytotoxicity at 10 µM was -7.62%.
In the case of `Cc1noc(C)c1C(=O)N1CCCC(c2c(C)c(=O)nc3n2CCC3)C1` (stereo unspecified), the cytotoxicity at 10 µM was -21.1%.
`CCc1nnc(Nc2cccc(C3CCN(CCO)CC3)n2)s1` showed a cytotoxicity at 10 µM of -6.41%.
In the case of `O=C(c1cc(Br)c[nH]1)N1CCN(Cc2ccco2)CC1`, the cytotoxicity at 10 µM was -64.2%.
With `CN(Cc1ccc(F)c(F)c1)C(=O)CCc1nc(-c2nnc[nH]2)no1` the cytotoxicity at 10 µM was -43.6%.
`CC(C)CCc1noc(C[S+]([O-])CC(=O)NCc2ccccc2)n1` (stereo unspecified) showed a cytotoxicity at 10 µM of 5.28%.
Compound `CC(C)CC(C#N)NC(=O)CCNC(=O)C(C)(C)C` (stereo unspecified) has a cytotoxicity at 10 µM of -3.3%.
`Cc1ccc(C(=O)NCC(C)Cn2ccnc2C)c(=O)[nH]1` (stereo unspecified) showed a cytotoxicity at 10 µM of -0.89%.
For `CCc1nc(NC(=O)Cc2csc(-c3nnc[nH]3)n2)sc1C`, the cytotoxicity at 10 µM was -45.1%.
In the case of `CC(C)c1nc(CN(C)S(=O)(=O)c2cccs2)cs1`, the cytotoxicity at 10 µM was -48.8%.
In the case of `CCn1cc(CN2CCCN(C(=O)C3(C)CCOCC3)CC2)cn1`, the cytotoxicity at 10 µM was -45.4%.
Compound `CCOc1c(F)cccc1C(=O)N(c1cccnc1)C(C)C` has a cytotoxicity at 10 µM of 1.52%.
In the case of `O=C(CN1C(=O)c2ccccc2CS1(=O)=O)c1ccc(Cl)cc1`, the cytotoxicity at 10 µM was 4.17%.
`CC(=O)c1cccc(OCCCC(=O)N(C)Cc2cnc(C)s2)c1` gave a cytotoxicity at 10 µM of 14.2%.
`N#Cc1cccc(OCCN2CCCC2C(=O)N2CCSCC2)c1` (stereo unspecified) gave a cytotoxicity at 10 µM of 9.06%.
Work on `CC(C)(C)OC(=O)N1CCCc2ccc(NCc3ccon3)cc21` yielded a cytotoxicity at 10 µM of 10.9%.
For `CCS(=O)(=O)c1ccc2c(c1)OCCCO2`, the cytotoxicity at 10 µM was -2.3%.
`CC(CCNC(=O)NCCc1ccncc1)c1ccccc1` (stereo unspecified) showed a cytotoxicity at 10 µM of -5.82%.
For `CN(Cc1ccco1)C(=O)c1ccc(=O)n(C)c1`, the cytotoxicity at 10 µM was -47.5%.
Work on `CC(=O)c1ccc(-n2c(C)cn(CCS(C)(=O)=O)c2=O)cc1` yielded a cytotoxicity at 10 µM of 11.5%.
`O=C(Cn1cc(-n2cccc2)cn1)NCC1CCC1` showed a cytotoxicity at 10 µM of 14.7%.
Compound `O=C(CCN1CCCCC1c1cc2ccccc2[nH]1)N1CCOCC1` (stereo unspecified) has a cytotoxicity at 10 µM of 7.82%.
With `CN(C1CCN(c2ccccn2)CC1)S(=O)(=O)N1CCOCC1` the cytotoxicity at 10 µM was -5.23%.
Work on `CN(C(=O)Cc1ccc(NC(=O)NC2CCC2)cc1)c1ccccc1` yielded a cytotoxicity at 10 µM of -6.11%.
Compound `COc1cccc(NC(=O)N2CC[C@@H]3CN(C)S(=O)(=O)[C@@H]3CC2)c1` has a cytotoxicity at 10 µM of 7.3%.
Compound `COCCNC(=O)[C@H]1CN(c2ncccn2)C[C@H]2OCC[C@@H]12` has a cytotoxicity at 10 µM of -80.7%.
`COCCC(=O)N1CCN(CC2CC2)c2ncccc2C1` showed a cytotoxicity at 10 µM of -96.7%.
Compound `O=C1CC2(CCN(Cc3ccsc3)C2)CN1c1ccc2c(c1)OCO2` (stereo unspecified) has a cytotoxicity at 10 µM of -75%.
With `CC(=O)N1CCC2(CC1)CCN(C(=O)c1cccc(C(F)(F)F)c1)C2` the cytotoxicity at 10 µM was -74.5%.
Work on `CN(CCO)C[C@@H]1CN(C2CCN(c3ccccc3Cl)CC2)C[C@@H]1CO` yielded a cytotoxicity at 10 µM of -9.22%.
Work on `Cc1nn(C)c2nc(N3CCC(C(O)c4ccccn4)CC3)sc12` (stereo unspecified) yielded a cytotoxicity at 10 µM of 22.2%.
`CN1C[C@@H](N)C[C@H]1C(=O)N1CCC(CCCc2ccccc2)CC1` showed a cytotoxicity at 10 µM of -8.29%.
With `CCc1nc(CCNS(=O)(=O)c2cccc(C(=O)N(C)CC)c2)cs1` the cytotoxicity at 10 µM was -36.2%.
Work on `CN(Cc1csc(-c2cccs2)n1)Cc1cccnc1N` yielded a cytotoxicity at 10 µM of -1.06%.
`CCc1cnc(C)nc1NCCSc1nnc(C)n1CC` gave a cytotoxicity at 10 µM of -4.19%.
`O=C(NCCN1CCCCC1=O)C1CCC(=O)N(C2CCCC2)C1` (stereo unspecified) gave a cytotoxicity at 10 µM of -10.8%.
`O=C(CCC(=O)N1CCNC(=O)C1c1cccc(F)c1)NC1CCCC1` (stereo unspecified) showed a cytotoxicity at 10 µM of 2.68%.
Work on `CCC(C(=O)NC1(C(N)=O)CCCC1)n1cccn1` (stereo unspecified) yielded a cytotoxicity at 10 µM of -9.13%.
For `COc1ccccc1OC1(C(=O)O)CCN(c2ncnc(C)c2C)CC1`, the cytotoxicity at 10 µM was -11.2%.
`CCN(Cc1ccncc1)C1CCCN(C/C=C/c2ccc(F)cc2)C1` (stereo unspecified) gave a cytotoxicity at 10 µM of 6.61%.
Work on `COc1cc(C)ccc1S(=O)(=O)N[C@H]1CN(C(C)=O)C[C@@H]1C1CC1` yielded a cytotoxicity at 10 µM of 5.71%.
`Cc1cc(N2CCCC(N(C)C)C2)n2nccc2n1` (stereo unspecified) gave a cytotoxicity at 10 µM of -43.4%.
Work on `Cc1n[nH]c(CN2CCN(CC3CC3)[C@@H]3CS(=O)(=O)C[C@@H]32)n1` yielded a cytotoxicity at 10 µM of -15.8%.
Work on `CC(CCc1ccc(O)cc1)NC1CCN(S(C)(=O)=O)CC1` (stereo unspecified) yielded a cytotoxicity at 10 µM of 1.46%.
Compound `CCNC(=O)[C@@H]1C[C@H](N)CN1C1CCN(c2ccccc2OC)CC1` has a cytotoxicity at 10 µM of -43.9%.
With `COCCc1noc(CN2C(=O)OC[C@@H]2C(C)C)n1` the cytotoxicity at 10 µM was -8.93%.
`CCN(C)CC(=O)N1CCCC(c2nnc(CN3CCOCC3)n2C)C1` (stereo unspecified) showed a cytotoxicity at 10 µM of -8.28%.
Compound `OC1(CNCCSCc2ccccc2)CCCNC1` (stereo unspecified) has a cytotoxicity at 10 µM of 1.84%.
`COc1ccc(C2(C(=O)N3CC(c4cccnc4)C3)CC2(C)C)cc1` (stereo unspecified) showed a cytotoxicity at 10 µM of 12.3%.
`COc1ccc(-c2cc(C3CCCCCN3S(=O)(=O)N(C)C)on2)cc1` (stereo unspecified) gave a cytotoxicity at 10 µM of 2.24%.
With `Cn1ccnc1CN1CCCN(C(=O)c2ccc3cc[nH]c3c2)CC1` the cytotoxicity at 10 µM was -6.44%.
Work on `Cc1nc(C2CCCN2CC(=O)NCCOc2ccc(F)cc2)no1` (stereo unspecified) yielded a cytotoxicity at 10 µM of -9.63%.
Compound `CCNC(=O)CCc1c(C)nc2cc(O)nn2c1C` has a cytotoxicity at 10 µM of -12.6%.
Compound `Cc1cccc(N2CCN(CCNC(=O)C(C)n3cncn3)CC2)c1` (stereo unspecified) has a cytotoxicity at 10 µM of -1.91%.
With `CC(C)(C#N)C(=O)N1CCCC(c2cc(C(F)(F)F)[nH]n2)C1` (stereo unspecified) the cytotoxicity at 10 µM was -5.67%.
`CN1CCOC(CN(C(=O)CC2CCCC2)c2nccs2)C1` (stereo unspecified) showed a cytotoxicity at 10 µM of -3.78%.
With `CCCC1CCCN(Cc2csc(-c3cnn(C)c3)n2)CC1` (stereo unspecified) the cytotoxicity at 10 µM was -1.47%.
In the case of `Cc1cc(C(=O)N2CCc3nc(N4CCOCC4)nc(C)c3C2)c(C)o1`, the cytotoxicity at 10 µM was -110%.
With `O=C(c1cccc(Cl)c1)N1CCCn2c(CN3CCCCC3)nnc2C1` the cytotoxicity at 10 µM was 4.01%.
With `Cc1cnc(N2C[C@H]3CCCC(N(C)Cc4ccccn4)[C@H]3C2)nc1` (stereo partly specified) the cytotoxicity at 10 µM was -104%.
For `CC(C)NCC1OCCc2cn(C)nc21` (stereo unspecified), the cytotoxicity at 10 µM was 9.91%.
In the case of `COc1ccccc1CNC(Cc1cccs1)c1nc(C)c(C)s1` (stereo unspecified), the cytotoxicity at 10 µM was 3.89%.
`CC(C)COCC1CN(Cc2ccc3c(c2)OCO3)Cc2ncn(C)c21` (stereo unspecified) gave a cytotoxicity at 10 µM of -10.7%.
`COC[C@@]12CCO[C@@H]1CCN(Cc1ccc(C)s1)C2` gave a cytotoxicity at 10 µM of -91.9%.
Compound `CN(C)CCOCc1cncc2c1CCN(C(=O)C1CCOCC1)C2` has a cytotoxicity at 10 µM of -1.87%.
Work on `c1cc(CO[C@@H]2CC[C@H]3[C@H]2OCCN3Cc2ccoc2)ccn1` yielded a cytotoxicity at 10 µM of 10.8%.
`c1ccc(CN2CCOC3CNCC[C@H]32)cc1` (stereo partly specified) gave a cytotoxicity at 10 µM of 6.31%.
